In the library only some 3% were active in any assay of this set; here they are far more common.
PfHsp90 set2: inhibits growth of yeast expressing Plasmodium falciparum Hsp90 | S. cerevisiae expressing PfHsp90, BacTiter-Glo ATP, 48 h; yeast lacking PDR1 and PDR3 efflux regulators | inhibition, % at 9.4 µM | 310,000 tested, 0.32% active;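 active = every replicate shows inhibition above about 80%, whatever the replicate mean, limit read from the data; inconclusive = mean inhibition reaches the set limit but some replicate falls short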
PvdQ acylase: blocks Pseudomonas aeruginosa PvdQ acylase activity; purified PvdQ acylase, fluorescence plate reader; inhibition, % at 10 µM; 340,000 tested, 0.063% active; AID 488965; in the data active = inhibition above about 30%, passing the limit was not always enough; inconclusive = no clear call, values can overlap the other calls
HSF-1 act: increases HSF-1 driven luciferase reporter signal; activation, % at 9 µM; 300,000 tested, 1.7% active; NIH3T3-HGL HSF-1 luciferase reporter, MG132, 8 h; 100% = twice DMSO control signal;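 active = mean replicate activation of at least 50% with a set share of replicates each reaching 50%; inconclusive = only one of those two conditions met; inactive = mean below 50% and too few replicates reaching it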
N-glyco inh: blocks N-linked glycosylation in D54 reporter cells; AID 588692; D54 ERlucT glycosylation luciferase reporter, 24 h; percent of 100 nM tunicamycin response; reporter increase, % at 12.5 µM; 360,000 tested, 0.23% active;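 active = mean luciferase reporter signal, scaled so untreated is 0 and the glycosylation-blocking control 100, at or above a set limit in every replicate; inconclusive = mean reaches the limit but not every replicate does; inactive = mean below the limit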;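 also: luciferase carries N-glycosylation sites so blocking glycosylation raises the light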
T cruzi inh: T. cruzi replication inhibition; T. cruzi beta-gal in NIH3T3, luminescence, 90 h; inhibition, % (test concentration not listed); 300,000 tested, 1.4% active; AID 1885;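 active = mean inhibition across valid replicates above about 55%, limit read from the data; inconclusive = mean below that limit but half or more replicates reach it; inactive = mean below it, under half of replicates reach it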;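 also: signal also drops with host cell toxicity which is not excluded here; higher percent means less beta-gal luminescence so fewer parasites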
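Read-out: Parasite load inhibition, % | Test system: Mouse NIH/3T3 fibroblasts infected with β-gal-expressing T. cruzi Tulahuen C4 | Amount: 5,000 cells/well | Medium: DMEM, 2% fetal bovine serum | Signal: GalScreen β-gal luminescence, detergent lysis, 60 min | Timing: 3 h attach, ≥90 h co-culture | Also added: Tulahuen C4 trypomastigotes, 5000/well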
CaV13 FRET inh: Primary screen for inhibitors of IQ motif and Ca2+-dependent inactivation inhibitor domain binding in CACNA1D, Förster resonance energy transfer in living cells, … | HEK cells, CFP/YFP FRET ICDI-IQ, plate reader, 10 min; percent FRET-ratio fall versus neutral wells | inhibition, % at 12.3 µM | 340,000 tested, 0.098% active | AID 743397;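 active = mean replicate inhibition of at least 30% and at least 1% of replicates passing that level; inconclusive = only one of the two criteria is met; inactive = neither criterion is met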
Large screens that a line does not name were inactive.

Cc1oncc1C(=O)Nc1cccc2ccccc12	none
COc1ccc(OC)c(-n2c(=O)c3ccccc3c3ccccc3c2=O)c1	HSF-1 act 59
Cc1ccc(-c2c[n+]3c(n2-c2ccccc2)CCC3)cc1	T cruzi inh 55.0
O=C(Nc1ccc2c(c1)OCCO2)c1cccc2nc3ccccc3nc12	T cruzi inh 65
C[C@@H](NC(=O)c1ncn2c1c(=O)[nH]c1cccnc12)c1ccccc1	none (no result: PfHsp90 set2, PvdQ acylase, HSF-1 act, T cruzi inh)
O=C(CSc1ncnc2nc[nH]c12)c1ccc(Cl)cc1	N-glyco inh inconclusive
O=C(CN(CC1CCCO1)C(=O)CNS(=O)(=O)c1ccc(F)cc1)NC1CCCC1 (stereo not given)	HSF-1 act 63
COc1cccc(C2c3c(C)nn(-c4ccc([N+](=O)[O-])cc4)c3N=C3C(=O)Nc4ccccc4N32)c1 (stereo not given)	T cruzi inh 63
O=C(Cc1ccc(NC(=O)C2CCN(C(=O)C3CCCC3)CC2)cc1)Nc1cccc(C(=O)N2CCCC2)c1	none (no result: PfHsp90 set2, PvdQ acylase, HSF-1 act, N-glyco inh, T cruzi inh)
COc1ccc(C(=O)/C=C/c2ccc(OC(=O)c3cc(OC)c(OC)c(OC)c3)cc2)cc1	N-glyco inh 42
O=C(O)c1cccnc1Sc1ccccc1	HSF-1 act 72
Nc1ccn([C@@H]2O[C@H](C(=O)N[C@H](Cc3ccccc3)C(=O)Nc3ccc4scnc4c3)[C@@H](O)[C@H]2O)c(=O)n1	none (no result: PfHsp90 set2, PvdQ acylase, HSF-1 act, N-glyco inh, T cruzi inh)
O=C(/C=C/c1ccc2c(c1)OCO2)Nc1ccc(Cl)cn1	HSF-1 act 85
COc1ccccc1NC(=S)N/N=C/c1cccc(C)c1	N-glyco inh inconclusive
Cc1ccc(S(=O)(=O)N2CC3C(=O)C[C@@H](c4ccccc4)N(S(=O)(=O)c4ccccc4Cl)C3CC2c2ccccc2)cc1 (stereo not given in full)	none (no result: PfHsp90 set2, PvdQ acylase, HSF-1 act, N-glyco inh, T cruzi inh)
COc1cccc(-c2cc(C(=O)Nc3ccncc3)c3ccccc3n2)c1	none
CCNC(=O)/C(C#N)=C/c1c(N(Cc2ccccc2)Cc2ccccc2)nc2ccccn2c1=O	HSF-1 act 66
O=NN(CCF)C(=O)NC1CCS(=O)(=O)CC1	none (no result: PfHsp90 set2, PvdQ acylase, HSF-1 act, N-glyco inh, T cruzi inh)
COc1ccccc1N1CCN(/N=C/C=C\c2ccco2)CC1	HSF-1 act 80
Cc1ccc(S[C@@H](CCN2CC[C@H](O)CCC2=O)c2ccccc2)cc1	CaV13 FRET inh 33.2
Cc1ccc2nc(N3C(=O)C(O)=C(C(=O)c4ccco4)C3c3cccs3)sc2c1 (stereo not given)	HSF-1 act 65.8 (no result: PfHsp90 set2, CaV13 FRET inh)
O=C(N[C@H](Cc1ccccc1)C(=O)NCc1ccccn1)[C@H]1O[C@@H](n2ccc(=O)[nH]c2=O)[C@H](O)[C@@H]1O	none (no result: PfHsp90 set2, PvdQ acylase, HSF-1 act, N-glyco inh, T cruzi inh)
[O-][n+]1cccc2c(Br)cc(Br)c(O)c21	PfHsp90 set2 107
CCN(CC)C1CC(=O)N(c2ccc(Br)cc2)C1=O (stereo not given)	PfHsp90 set2 112
O=C(Nc1cccc(F)c1)c1ccc2c(c1)OCCO2	HSF-1 act 57
CCc1cc2c(nc1CC)CCCN2S(=O)(=O)c1ccc(C#N)cc1	none (no result: PfHsp90 set2, PvdQ acylase, HSF-1 act, N-glyco inh, T cruzi inh)
CC1CCc2nc(/C(C#N)=C/c3cccnc3)sc2C1 (stereo not given)	HSF-1 act 126
O=C(NCC1CCN(C(=O)C(=O)c2cc3ccccc3o2)CC1)c1cccnc1	none (no result: PfHsp90 set2, PvdQ acylase, HSF-1 act, N-glyco inh, T cruzi inh)
O=C(O)c1ccc(N2N=C(c3ccccc3)CC2c2ccccc2)cc1 (stereo not given)	PfHsp90 set2 inconclusive, CaV13 FRET inh 115
C=CCN=C1NC(c2cccc(F)c2)C(C(=O)OC)=C(C)N1C (stereo not given)	none (no result: PfHsp90 set2, PvdQ acylase, HSF-1 act, N-glyco inh, T cruzi inh)
COC(=O)[C@]12C[C@H](CC(=O)NCc3cccs3)C(=O)N(Cc3ccccc3)C1=C[C@H](C(C)(C)C)O[C@@H]2C	none (no result: PfHsp90 set2, PvdQ acylase, HSF-1 act, N-glyco inh, T cruzi inh)
COc1ccccc1CCC(=O)Nc1ccc2c(c1)c(=O)n(C)n2-c1cccs1	N-glyco inh 34 (no result: PfHsp90 set2, PvdQ acylase, HSF-1 act, T cruzi inh)
COc1ccc(Cn2c(-c3ccco3)nc3c(c(=O)c4ccccc4n3C)c2=O)cc1	none
Cc1ccc(F)cc1C(=O)N1CCCCC1c1cc(C(=O)NC(C)C)no1 (stereo not given)	none (no result: PfHsp90 set2, PvdQ acylase, HSF-1 act, T cruzi inh)
O=C(N/N=C(\c1ccccc1)c1cccnc1)c1cccc(F)c1	HSF-1 act 127 (no result: PfHsp90 set2, CaV13 FRET inh)
O=C(CSC(=S)N1CCSCC1)c1ccc(Cl)cc1	none
O=C(NCC1CCCN(Cc2cccc(C(F)(F)F)c2)C1)c1ccc(F)cc1 (stereo not given)	T cruzi inh 57
O=C1/C(=C/c2ccc(O)cc2)CCc2ccc([N+](=O)[O-])cc21	none
C=CCSc1nc2ccccc2n1C(=O)/C=C/c1ccc(OC)c(OC)c1	HSF-1 act 71
COCCN1C(=O)CN(S(C)(=O)=O)CC1(C)C(=O)Nc1ccc2c(c1)OCCO2 (stereo not given)	none (no result: PfHsp90 set2, PvdQ acylase, HSF-1 act, N-glyco inh, T cruzi inh)
CCOC(=O)c1c(NC(=O)CSc2ncccn2)sc2c1CCN(Cc1ccccc1)C2	T cruzi inh 56, CaV13 FRET inh 36
CCCN1CCCCC(NC(=O)c2c(F)cccc2F)C1=O (stereo not given)	none (no result: PfHsp90 set2, PvdQ acylase, HSF-1 act, N-glyco inh, T cruzi inh)
CC(C)NC(=O)NC(=O)COc1ccc(Br)cc1Br	HSF-1 act 87
CC(C)(C)n1nnnc1C(c1ccc(F)cc1)N(Cc1ccc(F)cc1)Cc1ccco1 (stereo not given)	none
COC(=O)c1cc2c(ccn2-c2ccc(F)cc2)n1Cc1cccc(OC)c1	none
C[C@@]12C(=O)Nc3ccc(F)cc3C(=O)N1[C@H]1c3ccccc3OC[C@@H]1[C@@H]2c1ccccc1	PfHsp90 set2 active (no result: HSF-1 act, T cruzi inh, CaV13 FRET inh)
CC(NC=C1C(=O)OC(C)(C)OC1=O)C(=O)O (stereo not given)	T cruzi inh 55 (no result: PfHsp90 set2)
CCN(CC)CCNc1nc(-c2ccccc2)c2c(c1C#N)CC(C)(C)OC2	T cruzi inh 56 (no result: CaV13 FRET inh)
CC[n+]1ccc(/C=C2\Sc3ccccc3N2CCCS(=O)(=O)[O-])c2ccccc21	none
Cc1ccc2c(c1)C(=O)N1[C@H]3c4cc(Br)ccc4OC[C@@H]3[C@H](c3ccccc3)[C@]1(C)C(=O)N2	N-glyco inh 27 (no result: HSF-1 act, T cruzi inh)
CC[C@H](NC(=O)[C@H]1O[C@@H](n2cnc3c(=O)[nH]c(N)nc32)[C@H](O)[C@@H]1O)c1ccccc1	none (no result: PfHsp90 set2, PvdQ acylase, HSF-1 act, N-glyco inh, T cruzi inh)
Oc1c(N=Nc2ccccn2)ccc2ccccc12	HSF-1 act 265, T cruzi inh 73 (no result: PfHsp90 set2, CaV13 FRET inh)
CCOC(=O)c1c(-c2ccc(C)cc2)csc1NC(=O)CCN1CCOCC1	none (no result: CaV13 FRET inh)
CCn1c2ccccc2c2cc(NC(=O)COC(=O)c3cc(S(N)(=O)=O)c(Cl)cc3Cl)ccc21	N-glyco inh 40
NC(=O)c1c(N)[nH]c(C(=O)c2ccccc2)c1-c1ccc2c(c1)OCO2	none (no result: PfHsp90 set2, PvdQ acylase, HSF-1 act, N-glyco inh, T cruzi inh)
CN1CCN(CCCNC(=O)CCCOc2cc(=O)n(C)c3ccccc23)CC1	none (no result: PfHsp90 set2)
CCCCn1nnnc1C1(C)CCC(=O)N1CCc1ccc(OC)c(OC)c1 (stereo not given)	none (no result: PfHsp90 set2, PvdQ acylase, HSF-1 act, N-glyco inh, T cruzi inh)
Cc1cc(-c2cn3ccccc3n2)c(C)n1-c1ccccc1	T cruzi inh 62
COc1cccc(/C=N/N2CCN(c3ccccc3OC)CC2)c1	none
COc1cccc(CNC(=O)CCC2CCCN(C/C=C/c3ccccc3OC)C2)c1 (stereo not given)	T cruzi inh 66.1
